Reference: ChEMBL document CHEMBL1123670, “Inhibitors of cyclic AMP phosphodiesterase. 2. Structural variations of N-cyclohexyl-N-methyl-4-[(1,2,3,5-tetrahydro- 2-oxoimidazo[2,1-b]quinazolin-7-yl)-oxy]butyramide (RS-82856)” (J Med Chem, 1987)

Columns and labels:
[1] = biological target: T1, Phosphodiesterase; PDE3 & PDE4 (Homo sapiens) (UniProt P27815+Q14432+Q08499+Q07343+Q13370+Q08493); test: In vivo inhibition of cyclic AMP phosphodiesterase from dog heart
Procedure, shortened: (§1)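 Cyclic AMP phosphodiesterase prepared from human platelets (IC50, nM) or from rat or dog heart tissue (IC25, nM). Each agent tested at five inhibitor concentrations in triplicate. IC50/IC25 read graphically from the dose-response curve.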

Homo sapiens [2] = organism: Homo sapiens; test: Inhibition of ADP-induced platelet aggregation at 100 uM concentration; assay type: functional
Phosphodiesterase 3 [3] = biological target: T2, Phosphodiesterase 3 (Homo sapiens, UniProt Q14432+Q13370); test: In vitro inhibition of cyclic AMP phosphodiesterase from human platelets
[4] = In vivo inhibition of cyclic AMP phosphodiesterase from rat heart; details: in the assay text read “In vitro” for “In vivo”; procedure, shortened: as §1
Phosphodiesterase 3 [5] = biological target: T2, Phosphodiesterase 3; test: Inhibition of human platelet cAMP phosphodiesterase at 10e-4 M
Phosphodiesterase 3 [6] = biological target: T2, Phosphodiesterase 3; test: Inhibition of human platelet cAMP phosphodiesterase, 20% inhibition at E-4M
Homo sapiens [7] = organism: Homo sapiens; test: Ratio of IC50 of inhibition of platelet aggregation to IC50 of inhibition of platelet PDE (Efficacy index); assay type: functional
Procedure, shortened: (§2)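 Efficacy index is the IC50 for inhibition of ADP-induced platelet aggregation divided by the IC50 for human platelet PDE inhibition. Both IC50s come from graphical dose-response curves (five concentrations, triplicate).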

[8] = Inhibition of ADP-induced platelet aggregation; assay type: functional
Procedure, shortened: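 ADP-induced platelet aggregation. Read-out is the rate of change in percentage transmission of the primary aggregation phase after 5 min incubation. Each agent tested at five concentrations in triplicate, with experiments repeated at least twice using platelets from different donors. IC50 (μM) determined graphically.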

Homo sapiens [9] = organism: Homo sapiens; test: Ratio of IC50 of inhibition of platelet aggregation to IC50 of inhibition of platelet PDE; assay type: functional; procedure, shortened: as §2
[10] = biological target: T1, Phosphodiesterase; PDE3 & PDE4 (Homo sapiens); test: Inhibition of canine cardiac cAMP phosphodiesterase; assay type: protein assay; details: Canis lupus familiaris; target entry is the homologue from another species; procedure, shortened: as §1
Phosphodiesterase 3 [11] = biological target: T2, Phosphodiesterase 3; test: Inhibition of human platelet cAMP phosphodiesterase; procedure, shortened: as §1
[12] = Canis lupus familiaris; in the assay text read “In vitro” for “In vivo”; target entry is the homologue from another species
[13] = Canis lupus familiaris; target entry is the homologue from another species; in the assay text read “In vitro” for “In vivo”

| Structure (SMILES) | IC50 (Homo sapiens [2]) | IC50 (Phosphodiesterase 3 [3]) [nM] | IC25 [4] [nM] | Ratio (Homo sapiens [7]) | IC50 [8] [nM] | also measured |
| --- | --- | --- | --- | --- | --- | --- |
| CN1C(=O)CN2Cc3cc(OCCCC(=O)N(C)C4CCCCC4)ccc3N=C21 | Not Active | 76000 |  |  |  | IC25 [1, 12]: 39000 nM |
| CN(C(=O)CCCOc1ccc2c(c1)CN1C(=N2)NC(=O)[C@@H]1Cc1ccccc1)C1CCCCC1 | Not Active | > 10000 |  |  |  | IC25 [1, 13]: > 10000 nM |
| CN(C(=O)CCCOc1ccc2c(c1)CN1C(=N2)NC(=O)[C@@H]1c1ccccc1)C1CCCCC1 | Not Active | 3800 |  |  |  | IC25 [1, 13]: 4200 nM |
| CN(C(=O)CCCOc1ccc2c(c1)CN1NC(=O)NC1=N2)C1CCCCC1 | Not Active | 500 |  |  |  | IC25 [1, 12]: 180 nM |
| CC(C)[C@@H]1C(=O)NC2=Nc3ccc(OCCCC(=O)N(C)C4CCCCC4)cc3CN21 | Not Active | 10000 |  |  |  | IC25 [1, 13]: 6000 nM |
| CN(C(=O)CCCOc1ccc2nc3n(c(=O)c2c1)CC(=O)N3)C1CCCCC1 | Not Active | 5400 | 2900 |  |  |  |
| CN(C(=O)CCCOc1cccc2c1NC1=NC(=O)CN1C2)C1CCCCC1 | Not Active |  |  |  |  | IC25 [1, 12]: 1600 nM; inhibition (Phosphodiesterase 3 [5]): 20%; IC50 (Phosphodiesterase 3 [6]): > 100000 nM |
| COC1=NC2=Nc3ccc(OCCCC(=O)N(C)C4CCCCC4)cc3CN2C1 | Not Active | 9600 |  |  |  | IC25 [1, 13]: 2700 nM |
| CN(C(=O)CCC[S+]([O-])c1ccc2c(c1)CN1CC(=O)NC1=N2)C1CCCCC1 (stereo unspecified) | Not Active | 1700 |  |  |  | IC25 [1, 12]: 6200 nM |
| CNC(=O)CCCOc1ccc2c(c1)CN1CC(=O)NC1=N2 | Not Active | 1600 |  |  |  | IC25 [1, 13]: 1300 nM |
| CN(C(=O)CCCCCOc1ccc2c(c1)CN1CC(=O)NC1=N2)C1CCCCC1 |  | 12 | 21 | 158 | 1900 |  |
| O=C1CN2Cc3cc(OCCCC(=O)N4CCCCC4)ccc3N=C2N1 |  | 260 | 1500 | 56 | 14500 |  |
| CN(C(=O)COc1ccc2c(c1)CN1CC(=O)NC1=N2)C1CCCCC1 |  | 820 | 4400 | 8.5 | 7000 |  |
| CN(C(=O)CCCOc1ccc2nc3n(c(=O)c2c1)CCN3)C1CCCCC1 | Not Active | 25000 | 3700 |  |  |  |
| COc1ccc(C(=O)N2CCN(c3ccc4c(c3)CCC(=O)N4)CC2)cc1OC [VESNARINONE] |  | 6200 |  |  |  | Ratio (Homo sapiens [9]): 608 |
| CN(C(=O)CCCOc1ccc2c(c1)CN1CC(=O)NC1=N2)C1CCCCC1 [LIXAZINONE] |  |  |  | 10.8 | 110 | IC25 [10]: 4.1 nM; IC50 (Phosphodiesterase 3 [11]): 10.2 nM |
| O=C1CN2Cc3cc(OCCCC(=O)N4CCCc5ccccc54)ccc3N=C2N1 |  | 10 | 160 | 105 | 1050 |  |
| CC(C)[C@H]1C(=O)NC2=Nc3ccc(OCCCC(=O)N(C)C4CCCCC4)cc3CN21 | Not Active | > 10000 |  |  |  | IC25 [1, 12]: 6400 nM |
| CN(C(=O)CCCOc1ccc2c(c1)CN1CCNC1=N2)C1CCCCC1 | Not Active | 27000 |  |  |  | IC25 [1, 12]: 21000 nM |
| CN(C(=O)CCCOc1ccc2c(c1)CN1C(=N2)NC(=O)[C@H]1Cc1ccccc1)C1CCCCC1 | Not Active | > 10000 |  |  |  | IC25 [1, 13]: > 10000 nM |
| O=C(O)CN(C(=O)CCCOc1ccc2c(c1)CN1CC(=O)NC1=N2)C1CCCCC1 |  | 5 | 100 | 1040 | 5200 |  |
| O=C(O)CCCOc1ccc2c(c1)CN1CC(=O)NC1=N2 | Not Active | 280 |  |  |  | IC25 [1, 13]: 130 nM |
| CN(C(=O)CCCOc1ccc2c(c1)CN1CC(=O)NC1=N2)C(c1ccccc1)c1ccccc1 |  | 15 | 60 | 613 | 9200 |  |
| O=C1CN2Cc3cc(OCCCC(=O)N4CCCC4)ccc3N=C2N1 |  | 340 | 1700 | 241 | 82000 |  |
| CN(C(=O)CCCOc1ccc2c(c1)CN1CC(=O)NC1=N2)c1ccccc1 |  | 26 | 350 | 15 | 390 |  |
| CN(C(=O)CCCOc1ccc2c(c1)CN1C(=N2)NC(=O)[C@H]1c1ccccc1)C1CCCCC1 | Not Active | 3300 |  |  |  | IC25 [1, 13]: 3300 nM |
| CN(C(=O)CCCCOc1ccc2c(c1)CN1CC(=O)NC1=N2)C1CCCCC1 |  | 4.6 | 22 | 187 | 860 |  |
